Calls of active or inactive are those of the source. The rule behind the calls is not given here.
Assays:
[1] = tested on: CREB-binding protein/Histone acetyltransferase p300/Cellular tumor antigen p53 (Homo sapiens), P04637+Q09472+Q92793 [Y220C]; assay: AceTAC activity at FLAG-tagged p53Y220C mutant (unknown origin) expressed in human NCI-H1299 cells expressing p300/CBP assessed as increase in p53 acetylation at lysine 382 residue at 10 uM incubated for 24 hrs by western blot analysis relative to control; assay type: cell-based
Procedure, shortened: (§1)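 NCI-H1299 (p53Y220C) cells were treated at 0.1–10 μM (0.1, 0.3, 1, 3 or 10 μM) for 24 h. Lysates were Western blotted for p53 and p53K382ac, with vinculin as loading control. p53K382ac was normalised to total p53Y220C and quantified from two or three independent experiments.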

[2] = tested on: CREB-binding protein/Histone acetyltransferase p300/Cellular tumor antigen p53 (Homo sapiens), P04637+Q09472+Q92793 [Y220C]; assay: AceTAC activity at FLAG-tagged p53Y220C mutant (unknown origin ) expressed in human NCI-H1299 cells expressing p300/CBP assessed as increase in p53 acetylation at lysine 382 residue at 1 uM incubated for 24 hrs by western blot analysis; assay type: cell-based
Procedure, shortened: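 NCI-H1299 cells stably expressing p53Y220C, treated 24 h at 1 or 10 μM. Lysates were Western blotted for total p53 and p53 K382ac, with vinculin as loading control. Blots are representative of at least two independent experiments.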

[3] = tested on: NCI-H1299; assay: Antiproliferative activity against human NCI-H1299 cells expressing p53Y220C mutant assessed as reduction in cell viability incubated for 3 days by WST-8 assay; assay type: functional; conditions: NCI-H1299, 72 h, time 3 day
Procedure, shortened: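 NCI-H1299 p53Y220C cells were exposed to compound over a concentration range for 72 h, in some runs after 72 h of control or p300 siRNA, before the viability read-out. Values are mean ± SD of three independent experiments.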

[4] = biological target: CREB-binding protein/Histone acetyltransferase p300/Cellular tumor antigen p53 (Homo sapiens, UniProt P04637+Q09472+Q92793, Y220C); assay: AceTAC activity at FLAG-tagged p53Y220C mutant (unknown origin) expressed in human NCI-H1299 cells expressing p300/CBP assessed as increase in p53 acetylation at lysine 382 residue incubated for 24 hrs by western blot analysis; assay type: cell-based; procedure, shortened: as §1
[5] = tested on: CREB-binding protein/Histone acetyltransferase p300/Cellular tumor antigen p53 (Homo sapiens), P04637+Q09472+Q92793 [Y220C]; assay: AceTAC activity at FLAG-tagged p53Y220C mutant (unknown origin) expressed in human NCI-H1299 cells expressing p300/CBP assessed as stabilization of protein by measuring increase in aggregation temperature at 100 uM incubated for 1 hr at 32 to 50 degC by CETSA analysis; assay type: cell-based
Procedure, shortened: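 For CETSA, NCI-H1299 (p53Y220C) stable cells were treated with DMSO or 100 μM compound for 1 h, then heated at 32 to 50 °C. Soluble p53 was detected by Western blot. Representative of at least two independent experiments.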

[6] = tested on: CREB-binding protein/Histone acetyltransferase p300/Cellular tumor antigen p53 (Homo sapiens), P04637+Q09472+Q92793 [Y220C]; assay: AceTAC activity at FLAG-tagged p53Y220C mutant (unknown origin) expressed in human NCI-H1299 cells expressing p300/CBP assessed as fold increase in p53 acetylation at lysine 382 residue at 10 uM incubated for 24 hrs by western blot analysis relative to control; assay type: cell-based
Procedure, shortened: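 NCI-H1299 (p53Y220C) cells were exposed to 1, 3 and 10 μM for 24 h, then Western blotted. The K382ac signal was normalized to total p53Y220C and quantified from two independent experiments (±SD), relative to DMSO.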

[7] = tested on: Cellular tumor antigen p53 (Homo sapiens), P04637 [Y220C]; assay: Induction of p53Y220C mutant acetylation in human NUGC-3 cells expressing p300/CBP assessed as increase in p53 acetylation at lysine 382 residue at 1 to 10 uM incubated for 24 hrs by western blot analysis; assay type: cell-based; conditions: dose 1-10 µM
Procedure, shortened: (§2)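 BxPC3 or NUGC-3 cells, which endogenously carry p53Y220C, were dosed at 1, 3 or 10 μM (or DMSO) for 24 h. Lysates were immunoblotted for p53 and p53 K382ac, with vinculin loading control. Blots are representative of two independent experiments.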

[8] = tested on: NCI-H1299; assay: Antiproliferative activity against p53-null human NCI-H1299 cells assessed as reduction in cell viability at 0.47 to 15 uM incubated for 3 days by WST-8 assay; assay type: functional, cell-based; conditions: dose 0.47-15 µM, time 3.0 day
Procedure, shortened: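 p53-null NCI-H1299 cells were exposed to compound across the concentration series for 72 h before the viability read-out. Data are mean ± SD from three independent experiments.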

[9] = tested on: NUGC-3; assay: Antiproliferative activity against human NUGC-3 cells harboring p53Y220C mutant assessed as inhibition of cell growth incubated for 72 hrs by WST-8 assay; assay type: functional
Procedure, shortened: (§3)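 BxPC3 or NUGC-3 cells were treated with DMSO or compound over a concentration range for 72 h before the viability read-out. Values are mean ± SD of technical triplicates from three biological experiments.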

[10] = tested on: Cellular tumor antigen p53 (Homo sapiens), P04637 [Y220C]; assay: Induction of p53Y220C mutant acetylation in human BXPC-3 cells expressing p300/CBP assessed as increase in p53 acetylation at lysine 382 residue at 1 to 10 uM incubated for 24 hrs by western blot analysis; assay type: cell-based; conditions: dose 1-10 µM; procedure, shortened: as §2
[11] = tested on: BXPC-3; assay: Antiproliferative activity against human BXPC-3 cells harboring p53Y220C mutant assessed as inhibition of cell growth incubated for 72 hrs by WST-8 assay; assay type: functional; procedure, shortened: as §3

SMILES	Activity [1] [%]	Activity [2]	GI50 [3] [µM]	other results
CCn1c2ccc(CNCCCC(=O)NCCOc3ccc(CCc4nc5cc(-c6c(C)noc6C)ccc5n4CCN4CCOCC4)cc3F)cc2c2ccc(-c3cc(C)cs3)cc21	195	Active	4	
CCn1c2ccc(CNCCOCCOCCOCCOCCC(=O)NCCOc3ccc(CCc4nc5cc(-c6c(C)noc6C)ccc5n4CCN4CCOCC4)cc3F)cc2c2ccc(-c3cc(C)cs3)cc21	198	Active	4	
CCn1c2ccc(CNCCCCCCCCC(=O)NCCOc3ccc(CCc4nc5cc(-c6c(C)noc6C)ccc5n4CCN4CCOCC4)cc3F)cc2c2ccc(-c3cc(C)cs3)cc21	103	Active	5	
CCn1c2ccc(CNCCOCCOCCOCCn3cc(COc4ccc(CCc5nc6cc(-c7c(C)noc7C)ccc6n5CCN5CCOCC5)cc4F)nn3)cc2c2ccc(-c3cc(C)cs3)cc21				EC50 [4]: 1.87 µM; ΔTm [5]: 4 °C; fold change (FC) [6]: 4
CCn1c2ccc(CNCC(=O)NCCOc3ccc(CCc4nc5cc(-c6c(C)noc6C)ccc5n4CCN4CCOCC4)cc3F)cc2c2ccc(-c3cc(C)cs3)cc21	60		18	
CCn1c2ccc(CNCCCCCCCC(=O)NCCOc3ccc(CCc4nc5cc(-c6c(C)noc6C)ccc5n4CCN4CCOCC4)cc3F)cc2c2ccc(-c3cc(C)cs3)cc21	196	Active	4	
COc1ccc(CCc2nc3cc(-c4c(C)noc4C)ccc3n2CCN2CCOCC2)cc1F				Activity [7]: inactive; Activity [8]: inactive; Activity [9]: inactive; Activity [10]: inactive; Activity [11]: inactive
CCn1c2ccc(CNCCOCCC(=O)NCCOc3ccc(CCc4nc5cc(-c6c(C)noc6C)ccc5n4CCN4CCOCC4)cc3F)cc2c2ccc(-c3cc(C)cs3)cc21	186	Active	4	

— ChEMBL document CHEMBL5614410, “Design, Synthesis, and Evaluation of p53Y220C Acetylation Targeting Chimeras (AceTACs)” (J Med Chem, 2024)
